Reference: publication PMC12065538 (Drug Design, Development and Therapy, 2025)
Like-named read-outs stand apart in the source and are kept apart here.

How the values were obtained:
[1] = cited from earlier work
plasma protein = conditions: regardless of concentration; ref prescribing information; cited from earlier work
[2] = Observed plasma concentrations of venetoclax concomitant with voriconazole; format: in vivo; conditions: human, oral, 100 mg
Outline: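 Adults with hematologic malignancies received test compound 100 mg orally once daily plus an azole antifungal (400 mg bid day 1, then 200 mg bid; or 200 mg bid continued). Intensive set: EDTA blood 0–1 h predose and 2–24 h post-dose on day 5–11. Validation set: troughs 0–1 h predose, day 2–22. Plasma measured by LC-MS/MS in MRM mode with deuterated internal standards; calibration range 0.05–10.0 μg/mL.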

[3] = venetoclax 100 mg with posaconazole

For `CC1(C)CCC(CN2CCN(c3ccc(C(=O)NS(=O)(=O)c4ccc(NCC5CCOCC5)c([N+](=O)[O-])c4)c(Oc4cnc5[nH]ccc5c4)c3)CC2)=C(c2ccc(Cl)cc2)C1` [venetoclax], the “reduction of apparent oral clearance (CL/F) by CYP3A inhibitors” value ([1]; PopPK studies, various patient populations and healthy subjects) is listed as 82–86%, the CL/F ([1]; co-administered with posaconazole, patients with AML) is listed as 1.1 to 1.4 L/h and the AUC24h ([1]; observed, venetoclax 70 mg with posaconazole, day 12, CV 54%) is listed as 49100 ± 26500 ng·h/mL. For the same compound, the CL/F ([1]; other PopPK models with strong CYP3A inhibitors as covariates) was 2.2 to 3.6 L/h, the AUC24h ([1]; venetoclax 50 mg with posaconazole) was 47200 ± 27400 ng·h/mL and the “accumulation ratio (AUC24h day 14 to day 7)” value ([1]; venetoclax 70 mg with posaconazole 300 mg qd, range 1.0–2.9) was 1.3. For the same compound, the AUC24h [1, 3] was 76200 ± 13700 ng·h/mL, the “average AUC higher than venetoclax (400 mg) with caspofungin” value [1, 3] was 103% and the AUC24h ([1]; venetoclax 400 mg administered alone) was 32800 ± 16900 ng·h/mL. For the same compound, the “accumulation ratio (AUC24h day 14 to day 7)” value ([1]; venetoclax 400 mg alone, range 0.5–2.1) was 1.0, the CL/F ([1]; venetoclax alone) was 15.0 to 19.5 L/h and the “AUC increase versus venetoclax (400 mg) with caspofungin” value ([1]; venetoclax with voriconazole) was 77%. The “increase of AUC” value ([1]; with posaconazole) was 8.8 fold, the “increase of Cmax” value ([1]; with posaconazole) was 7.1 fold and the “fu (unbound fraction in plasma)” value (plasma protein) was under 0.01. The AUC [2] was 52400 ng·h/mL.
